# Measurements from different studies.
# Lines come from different studies, so protocols differ.
# Abl2: Abl2 (Mus musculus, UniProt Q4JIM5)
# BRD1 bromodomain: Bromodomain-containing protein 1, bromodomain (BRD1, Homo sapiens, UniProt O95696)
# Si: Sucrase-isomaltase, intestinal (Si, Rattus norvegicus, UniProt P23739)
Compound,target,test,test system,conditions,measurement,result
CC(C)(C)c1nc2c(s1)c1nc(N)ncc1c1ccc(NS(=O)(=O)c3c(F)cccc3F)c(F)c12,"Eukaryotic translation initiation factor 2-alpha kinase 1 (EIF2AK1, Homo sapiens, UniProt Q9BQI3)","enzyme activity, inhibitor, radiometric",,1 µM,remaining activity,69%
Nc1ncnc2occ(-c3ccc(NC(=O)Nc4cc(C(F)(F)F)ccc4F)cc3)c12,"Serine/threonine-protein kinase RIO2 (RIOK2, Homo sapiens, UniProt Q9BVS4)","cell-free assay, inhibitor",,20 µM,remaining signal,8.5%
CNC(=O)c1cc(Oc2ccc(NC(=O)Nc3ccc(Cl)c(C(F)(F)F)c3)cc2)ccn1,Abl2,"enzyme activity, inhibitor",,0.3 µM,inhibition,16%
O=C(c1ccc(F)cc1)N(Cc1ccccc1)C1CCCCC1,"Estrogen receptor (ESR1, Homo sapiens, UniProt P03372)",cell-free assay,,10 µM,inhibition,32%
NS(=O)(=O)c1ccc(Nc2nc(-c3ccc(F)cc3)c3ccccc3n2)cc1,BRD1 bromodomain,"binding, competition with immobilised ligand",,1 µM,remaining binding,2%
O=c1c(O[C@@H]2O[C@H](CO)[C@@H](O)[C@H](O)[C@H]2O)c(-c2ccc(O)c(O)c2)oc2cc(O)cc(O)c12,Si,"enzyme activity, inhibitor",,100 µg/mL,inhibition,54.6%
Cc1cnc(Nc2ccc(OCCN3CCCC3)cc2)nc1Nc1cccc(S(=O)(=O)NC(C)(C)C)c1,BRD1 bromodomain,"thermal stability, DSF",,10 µM,ΔTm,0.51 °C
Cn1c2c(c3ccc(Cl)c(Cl)c31)C(C#N)C(C)(C)NC2=O (stereo not shown),"Rhodopsin kinase GRK1 (GRK1, Homo sapiens, UniProt Q15835)","thermal stability, DSF",,10 µM,ΔTm,2.7 °C
Cc1cnc(NC2CCOCC2)nc1-n1cnc(C(=O)NC(CN)c2cc(F)cc(Cl)c2)c1 (stereo not shown),Abl2,"enzyme activity, inhibitor, radiometric",,1 µM,remaining activity,102%
CCOCc1nc(O)c(-c2nnc(Cc3ccc(Cl)cn3)o2)c(O)c1-c1c(OC)cccc1OC,"Apelin receptor (APLNR, Homo sapiens, UniProt P35414)","binding, radioligand",,,koff,0.00075 s⁻¹
C=C(C)[C@@H]1CCC(C)=C[C@H]1c1c(O)cc(CCCCC)cc1O,"Polyunsaturated fatty acid lipoxygenase ALOX12 (ALOX12, Homo sapiens, UniProt P18054)","enzyme activity in cells, inhibitor",PMNL,10 µM,remaining activity,131%
Cc1ccc(NC(=O)c2ccc(C)c(C(F)(F)F)c2)cc1C#Cc1nn(C2CCC(O)CC2)c2ncnc(N)c12 (stereo not shown),Abl2,cell-free assay,,10 µM,remaining signal,-1%
O=c1c(O[C@@H]2O[C@@H](CO)[C@H](O)[C@H]2O)c(-c2ccc(O)c(O)c2)oc2cc(O)cc(O)c12,Si,"enzyme activity, inhibitor",,100 µg/mL,inhibition,52.4%
Oc1ccc(-c2nc(-c3ccncc3)c(-c3ccc(F)cc3)[nH]2)cc1,BRD1 bromodomain,"thermal stability, DSF",,10 µM,ΔTm,0.46 °C
O=C1OC[C@H]2OC(=O)c3cc(O)c(O)c(O)c3-c3c(O)c(O)c(O)c4c3C(=O)O[C@H]([C@H]3OC(=O)c5c-4c(O)c(O)c(O)c5[C@H]3O)[C@@H]2OC(=O)c2cc(O)c(O)c(O)c2-c2c1cc(O)c(O)c2O,Si,"enzyme activity, inhibitor",,100 µg/mL,inhibition,48.3%
Cc1ccc(C(=O)Nc2ccc(CN3CCN(C)CC3)c(C(F)(F)F)c2)cc1C#Cc1cnc2cccnn12,"Hormonally up-regulated neu tumor-associated kinase (HUNK, Homo sapiens, UniProt P57058)","enzyme activity, inhibitor",,23.5 nM,remaining activity,94%
